Results on twelve compounds are retold here after ChEMBL document CHEMBL1137001, “Synthesis and evaluation of 9-O-substituted berberine derivatives containing aza-aromatic terminal group as highly selective telomeric G-quadruplex stabilizing ligands” (Bioorg Med Chem Lett, 2009).

Experiment [1] concerns Nucleic Acid. Briefly: Binding affinity to human telomeric G-quadruplex F21T DNA assessed as change in melting temperature at 2.0 uM by FRET assay. Format: nucleic-acid assay.
Experiment [2] can be described thus: Inhibition of telomerase from human MCF7 cellular extract by cell free TRAP assay. Put shortly: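 TRAP assay. Compounds at various concentrations were added to a telomerase reaction mixture containing extract from cracked MCF-7 breast carcinoma cells, and IC50 values were derived.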
Experiment [3] concerns Nucleic Acid. The experiment in a line: Inhibition of G-quadruplex HTG21 oligomer hybridization by PCR stop assay. Format: nucleic-acid assay. In outline: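 HTG21 was amplified by PCR in the presence of compound, and products were separated on gel. IC50 is the concentration that inhibits amplification by 50%.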
The test system of experiment [4] is Nucleic Acid. The experiment in a line: Binding affinity to hairpin duplex F10T DNA assessed as change in melting temperature at 2.0 uM by FRET assay.
The subject of experiment [5] is Nucleic Acid. Briefly: Induction of G-quadruplex structure formation in HTG21 oligomer assessed as formation of antiparallel quadruplex structure by CD spectroscopy. Format: nucleic-acid assay.

Each structure is given as a SMILES string. The source made the active and inactive calls. The calls are words filed in the database; no cut-off is given here.

In the case of `COc1ccc2cc3[n+](cc2c1OCCCn1ccc(N)nc1=O)CCc1cc2c(cc1-3)OCO2`, the values for the ΔTm in experiment [1] and in experiment [4] were 13 °C and 0 °C, respectively. Moreover, the IC50 in experiment [2] came out at 22 µM; in experiment [3], 14 µM.
The matching figures for `COc1ccc2cc3[n+](cc2c1OCCC[n+]1cccc(C)c1)CCc1cc2c(cc1-3)OCO2`: 21 °C, 0.5 °C, 14 µM and 6 µM.
Regarding `COc1ccc2cc3[n+](cc2c1OC)CCc1cc2c(cc1-3)OCO2`, the results for the shift in melting temperature (ΔTm) in experiment [1] and in experiment [4] were 4 °C and 1 °C, respectively.
Consider `COc1ccc2cc3[n+](cc2c1OCCC[n+]1cccc(F)c1)CCc1cc2c(cc1-3)OCO2`, for which the ΔTm in experiment [1] turned out to be 20 °C; in experiment [4], 0 °C. For the same compound, the figures for the IC50 in experiment [2] and in experiment [3] were 16 µM and 6 µM, respectively.
Take `COc1ccc2cc3[n+](cc2c1OCCCCC[n+]1ccccc1)CCc1cc2c(cc1-3)OCO2`: the results for the ΔTm in experiment [1] and in experiment [4] were 21 °C and 0.5 °C, respectively. The IC50 in experiment [2] turned out to be 15 µM; in experiment [3], 7 µM.
Take `COc1ccc2cc3[n+](cc2c1OCCC[n+]1cccc2ccccc21)CCc1cc2c(cc1-3)OCO2`: the ΔTm in experiment [1] was 20 °C; in experiment [4], 0 °C. Also, the IC50 in experiment [2] amounted to 15 µM; in experiment [3], 8 µM.
On to `COc1ccc2cc3[n+](cc2c1OCCCn1cc[n+](C)c1)CCc1cc2c(cc1-3)OCO2`, for which the results for the shift in melting temperature (ΔTm) in experiment [1] and in experiment [4] were 17 °C and 0 °C, respectively. Moreover, the IC50 in experiment [2] stood at 16 µM; in experiment [3], 8 µM.
As for `COc1ccc2cc3[n+](cc2c1OCCCCCC[n+]1ccccc1)CCc1cc2c(cc1-3)OCO2`, the ΔTm in experiment [1] came out at 20 °C; in experiment [4], 0 °C. Moreover, the results for the IC50 in experiment [2] and in experiment [3] were 15 µM and 4 µM, respectively.
On to `COc1ccc2cc3[n+](cc2c1OCCC[n+]1ccc(N(C)C)cc1)CCc1cc2c(cc1-3)OCO2`, for which the thermal shift (ΔTm) came to 25 °C in experiment [1] and 0 °C in experiment [4]. Besides, the IC50 in experiment [2] came to 14 µM; in experiment [3] it was 4 µM. Moreover, the outcome in experiment [5] was Active.
Take `COc1ccc2cc3[n+](cc2c1OCCCN1CCCCC1)CCc1cc2c(cc1-3)OCO2`: the IC50 is 16 µM in experiment [2] and 7 µM in experiment [3].
Turning to `COc1ccc2cc3[n+](cc2c1OCCC[n+]1ccccc1)CCc1cc2c(cc1-3)OCO2`, the ΔTm in experiment [1] worked out at 18 °C; in experiment [4] it was 0.5 °C. The IC50 came to 17 µM in experiment [2] and 8 µM in experiment [3].
For `COc1ccc2cc3[n+](cc2c1OCCCOc1ccncc1)CCc1cc2c(cc1-3)OCO2`, the ΔTm in experiment [1] amounted to 10 °C; in experiment [4], 0 °C. In addition, the IC50 in experiment [2] stood at 28 µM; in experiment [3], 12 µM.
